Consider six compounds from ChEMBL document CHEMBL3046448, “Design and syntheses of novel phthalazin-1(2H)-one derivatives as acetohydroxyacid synthase inhibitors” (J Agric Food Chem, 2006).

What is called Ki is the dissociation constant of the complex between target and ligand, obtained from inhibition or displacement.

Experiment [1] deals with Chenopodium album. In words: Herbicidal activity against Chenopodium album assessed as growth inhibition at 150 g ai/ha applied as post-emergence treatment under green house conditions measured 15 days post compound treatment. It counts as functional. To be noted: 360 h, read-out: GI. The procedure, abridged:
(§1)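 Post-emergence spray on pot-grown dicot weeds at the two-leaf stage in a greenhouse. Clay soil: pH 6.5, 1.6% organic matter, 37.3% clay, CEC 12.1 cmol/kg. Formulation: 100 g/L DMF/TW-80 emulsified concentrate, water-diluted to 150 g ai/ha. Untreated and DMF solvent controls. Visual inhibition rating at 15 days: ++ >80%, + 50-80%, − <50%.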

Experiment [2] relates to Amaranthus retroflexus. The experiment can be described thus: Herbicidal activity against Amaranthus retroflexus assessed as growth inhibition at 150 g ai/ha applied as post-emergence treatment under green house conditions measured 15 days post compound treatment. It counts as functional. To be noted: 360 h, read-out: GI. A digest of the protocol:
as §1

The test system of experiment [3] is Brassica juncea. In words: Herbicidal activity against Brassica juncea assessed as growth inhibition at 150 g ai/ha applied as post-emergence treatment under green house conditions measured 15 days post compound treatment. To be noted: 360 h, read-out: GI. It is filed as functional. A digest of the protocol:
as §1

For experiment [4], the system named is Setaria viridis. The experiment can be described thus: Herbicidal activity against Setaria viridis (green foxtail) assessed as growth inhibition at 150 g ai/ha applied as post-emergence treatment under green house conditions measured 15 days post compound treatment. It is filed as functional. The note with it: 360 h, read-out: GI. The procedure, abridged: (§2)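 Monocot weeds grown in pots in a greenhouse and sprayed post-emergence at the one-leaf stage. Clay soil: pH 6.5, 1.6% organic matter, 37.3% clay, CEC 12.1 cmol/kg. Formulation: 100 g/L emulsified concentrate (DMF, TW-80) diluted with water to 150 g ai/ha. Untreated and DMF controls included. Growth inhibition scored visually after 15 days: ++ >80%, + 50-80%, − <50%.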

In experiment [5] the test system is Digitaria sanguinalis. In words: Herbicidal activity against Digitaria sanguinalis (hairy crabgrass) assessed as growth inhibition at 150 g ai/ha applied as post-emergence treatment under green house conditions measured 15 days post compound treatment. It is filed as functional. The note with it: 360 h, read-out: GI. A digest of the protocol:
as §2

The test system of experiment [6] is Amaranthus retroflexus. In words: Herbicidal activity against Amaranthus retroflexus assessed as growth inhibition at 150 g ai/ha applied as pre-emergence treatment 24 hr after weeds seeds sowing under green house conditions measured 15 days post compound treatment. It counts as functional. To be noted: read-out: GI. The procedure, abridged: (§3)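 Pre-emergence spray applied 24 h after sowing weeds in pots in a greenhouse. Clay soil: pH 6.5, 1.6% organic matter, 37.3% clay, CEC 12.1 cmol/kg. Formulation: 100 g/L emulsified concentrate (DMF solvent, TW-80 emulsifier) diluted with water to 150 g ai/ha. Untreated and DMF-treated controls. Growth inhibition judged visually at 15 days: ++ >80%, + 50-80%, − <50%.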

Experiment [7] relates to Brassica juncea. The experiment can be described thus: Herbicidal activity against Brassica juncea assessed as growth inhibition at 150 g ai/ha applied as pre-emergence treatment 24 hr after weeds seeds sowing under green house conditions measured 15 days post compound treatment. It is filed as functional. The note with it: read-out: GI. The procedure, abridged:
as §3

The test system of experiment [8] is Setaria viridis. In words: Herbicidal activity against Setaria viridis (green foxtail) assessed as growth inhibition at 150 g ai/ha applied as pre-emergence treatment 24 hr after weeds seeds sowing under green house conditions measured 15 days post compound treatment. To be noted: read-out: GI. It counts as functional. The procedure, abridged:
as §3

The subject of experiment [9] is Digitaria sanguinalis. In words: Herbicidal activity against Digitaria sanguinalis (hairy crabgrass) assessed as growth inhibition at 150 g ai/ha applied as pre-emergence treatment 24 hr after weeds seeds sowing under green house conditions measured 15 days post compound treatment. It counts as functional. To be noted: read-out: GI. The procedure, abridged:
as §3

The test system of experiment [10] is Echinochloa crus-galli. The experiment can be described thus: Herbicidal activity against Echinochloa crus-galli (barnyard grass) assessed as growth inhibition at 150 g ai/ha applied as post-emergence treatment under green house conditions measured 15 days post compound treatment. It counts as functional. To be noted: 360 h, read-out: GI. The procedure, abridged:
as §2

Experiment [11] has as its system Chenopodium album. The experiment can be described thus: Herbicidal activity against Chenopodium album assessed as growth inhibition at 150 g ai/ha applied as pre-emergence treatment 24 hr after weeds seeds sowing under green house conditions measured 15 days post compound treatment. It is filed as functional. To be noted: read-out: GI. The procedure, abridged:
as §3

In experiment [12] the test system is Echinochloa crus-galli. In words: Herbicidal activity against Echinochloa crus-galli (barnyard grass) assessed as growth inhibition at 150 g ai/ha applied as pre-emergence treatment 24 hr after weeds seeds sowing under green house conditions measured 15 days post compound treatment. It counts as functional. To be noted: read-out: GI. A digest of the protocol: as §3

For experiment [13], the target named is T1, Acetolactate synthase, chloroplastic (Arabidopsis thaliana, UniProt P17597).
T1 sequence (P17597 whole entry): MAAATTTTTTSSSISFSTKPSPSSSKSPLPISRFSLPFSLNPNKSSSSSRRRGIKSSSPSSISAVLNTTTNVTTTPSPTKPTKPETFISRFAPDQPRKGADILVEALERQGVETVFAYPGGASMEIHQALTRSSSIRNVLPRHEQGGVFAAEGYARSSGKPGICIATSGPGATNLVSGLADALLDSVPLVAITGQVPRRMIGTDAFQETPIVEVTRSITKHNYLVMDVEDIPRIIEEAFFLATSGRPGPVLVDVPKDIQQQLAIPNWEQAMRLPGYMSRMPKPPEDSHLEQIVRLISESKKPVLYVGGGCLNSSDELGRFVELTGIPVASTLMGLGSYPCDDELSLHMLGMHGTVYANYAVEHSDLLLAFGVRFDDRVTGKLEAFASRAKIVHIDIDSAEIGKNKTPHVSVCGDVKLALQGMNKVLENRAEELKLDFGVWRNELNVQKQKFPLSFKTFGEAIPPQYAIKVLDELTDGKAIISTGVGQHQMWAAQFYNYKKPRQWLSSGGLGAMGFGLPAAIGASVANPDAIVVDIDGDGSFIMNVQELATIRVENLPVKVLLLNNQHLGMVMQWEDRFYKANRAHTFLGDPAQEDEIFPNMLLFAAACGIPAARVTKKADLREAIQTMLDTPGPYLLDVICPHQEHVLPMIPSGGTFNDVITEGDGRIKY
In words: Inhibition of wild type Arabidopsis thaliana acetohydroxyacid synthase.

Consider `CCCCn1nc(C)c2cccc(Oc3nc(OC)cc(OC)n3)c2c1=O`, for which the inhibition of growth at 150 g/ha in experiment [1] was more than 80%; in [2], more than 80%; in experiment [3], 50%; in experiment [4] it was 50%; in experiment [5] it was less than 50%; in experiment [6] it was less than 50%. The inhibition of growth at 150 g/ha in [7] was less than 50%; in experiment [8], less than 50%; in [9], less than 50%; in experiment [10] it was 50%; in experiment [11], less than 50%; in [12], less than 50%. Further, in [13], affinity was put at a Ki of 441 µM.

On to `COc1cc(OC)nc(Oc2cccc3c(C)nn(Cc4ccc(C)cc4)c(=O)c23)n1`, for which the inhibition of growth at 150 g/ha in experiment [1], in experiment [2], in experiment [3], in experiment [4], in experiment [5] and in experiment [6] was less than 50% each time. The inhibition of growth at 150 g/ha in [7], in experiment [8], in experiment [9], in [10], in experiment [11] and in [12] was less than 50% throughout. The Ki in [13] came to 637 µM.

As to `COc1cc(OC)nc(Oc2cccc3c(C)nn(Cc4ccccc4Cl)c(=O)c23)n1`, the inhibition of growth at 150 g/ha in experiment [1], in [2], in [3], in experiment [4], in experiment [5] and in experiment [6] was less than 50% each time. The inhibition of growth at 150 g/ha in [7], in experiment [8], in [9], in [10], in experiment [11] and in experiment [12] was less than 50% each time. The compound further had a Ki in [13] of 210 µM.

For `COc1cc(OC)nc(Oc2cccc3c(C)nn(Cc4cc(C)ccc4[N+](=O)[O-])c(=O)c23)n1`, the inhibition of growth at 150 g/ha in [1] was 50%; in experiment [2], more than 80%; in [3], 50%; in [4], 50%; in experiment [5], less than 50%; in experiment [6], less than 50%. The inhibition of growth at 150 g/ha in experiment [7] is less than 50%; in experiment [8], less than 50%; in experiment [9] it was less than 50%; in experiment [10], 50%; in [11], less than 50%; in experiment [12], less than 50%. The compound also showed a Ki in [13] of 310 µM.

In the case of `CCCn1nc(C)c2cccc(Oc3nc(OC)cc(OC)n3)c2c1=O`, the inhibition of growth at 150 g/ha in [1] is 50%; in [2], more than 80%; in experiment [3] it was 50%; in [4] it was 50%; in experiment [5], 50%; in [6], less than 50%. Besides, the inhibition of growth at 150 g/ha is less than 50% in experiment [7]; less than 50% in [8]; less than 50% in experiment [9]; 50% in experiment [10]; less than 50% in experiment [11]; less than 50% in [12]. Moreover, the Ki in [13] turned out to be 1660 µM.

Consider `COc1cc(OC)nc(Oc2cccc3c(C)nn(Cc4ccccc4C)c(=O)c23)n1`, for which the inhibition of growth at 150 g/ha in experiment [1] was 50%; in [2] it was more than 80%; in experiment [3], 50%; in experiment [4] it was 50%; in experiment [5], less than 50%; in experiment [6], less than 50%. In addition, the inhibition of growth at 150 g/ha in experiment [7], in experiment [8], in experiment [9], in [10], in experiment [11] and in experiment [12] was less than 50% in each case. Further, the Ki in experiment [13] came to 262 µM.
